Experimental data as given in ChEMBL document CHEMBL3414472, “Synthesis, SAR, and series evolution of novel oxadiazole-containing 5-lipoxygenase activating protein inhibitors: discovery of 2-[4-(3-{(r)-1-[4-(2-amino-pyrimidin-5-yl)-phenyl]-1-cyclopropyl-ethyl}-[1,2,4]oxadiazol-5-yl)-pyrazol-1-yl]-N,N-dimethyl-acetamide (BI 665915)” (J Med Chem, 2015).
In brackets after ≈: the same amount, converted by molar mass.

Columns and labels:
[1] = Plasma concentration in C57BL/6 mouse at 3 mg/kg, po after 2 hrs; type: ADME, organism-based; set-up: dose 3 mg/kg, route oral
[2] = Mean residence time in rat at 1 mg/kg, iv; type: ADME, organism-based; set-up: dose 1 mg/kg, route intravenous; conditions: in vivo
Procedure, shortened: (§1)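 iv 1 mg/kg in 70 % PEG; po 10 mg/kg as suspension in 0.5 % methyl cellulose/0.015 % Tween. Blood sampled at 11 timepoints (0, 5, 15, 30 min, 1, 2, 4, 6, 8, 12, 24 h) per dose; mean of n = 3. Clearance expressed as percent of hepatic blood flow.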

[3] = Clearance in human hepatocytes at 1 uM measured over 6 hrs by LC/MS analysis relative to hepatic blood flow; type: ADME, cell-based, Liver, Hepatocyte; conditions: read-out: CLH
Procedure, shortened: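 Cryopreserved human hepatocytes (1 million cells/mL) incubated with compound (1 µM) at 37 °C; compound remaining measured by LC/MS over duplicate 6-timepoint curves (0 to 6 h). The slope is taken from ln % remaining versus time. Clearance is expressed as percent of hepatic blood flow.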

[4] = Oral bioavailability in dog at 10 mg/kg; type: ADME, organism-based, Canis lupus familiaris; conditions: in vivo; procedure, shortened: as §1
[5] = test system: Mus musculus; test: In vivo inhibition of FLAP in C57BL/6 mouse assessed as LTB4 production in calcimycin-stimulated whole blood at 1 mg/kg, po after 2 hrs by ELISA (reference value: 100 +/- 13.3%); type: functional; set-up: scale not given: the % may be the effect or the level left
[6] = Metabolic stability in human liver microsomes at 1 uM preincubated for 10 mins followed by NADPH addition measured over 60 mins by LC/MS analysis relative to hepatic blood flow; type: ADME; conditions: read-out: Stability
Procedure, shortened: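 Human liver microsomes (1 mg/mL protein) with test compound at 1 µM, preincubated 10 min at 37 °C before adding NADPH. Remaining compound followed over a 0–60 min time course, as duplicate 8-timepoint curves. The slope of ln(% remaining) against time gives clearance, expressed as percent of hepatic blood flow.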

[7] = Aqueous equilibrium solubility of the compound in crystalline form in citric acid/disodium phosphate buffer at pH 6.8 after 24 hrs of rotation by HPLC analysis; type: physicochemical
Procedure, shortened: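 Saturated solution of crystalline material in citric acid/disodium phosphate buffer pH 6.8 rotated 24 h; after centrifugation and filtration, dissolved concentration measured by HPLC.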

[8] = biological target: T1, Arachidonate 5-lipoxygenase-activating protein (Mus musculus, UniProt P30355); test: Inhibition of FLAP in calcimycin-stimulated mouse whole blood assessed as inhibition of LTB4 synthesis preincubated for 15 mins followed by calcimycin stimulation measured after 30 mins
T1 sequence (P30355 whole entry): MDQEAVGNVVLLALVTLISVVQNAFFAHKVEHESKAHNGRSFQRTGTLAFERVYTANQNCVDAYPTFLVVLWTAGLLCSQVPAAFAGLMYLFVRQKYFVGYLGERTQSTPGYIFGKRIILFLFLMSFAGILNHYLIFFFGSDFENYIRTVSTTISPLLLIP
Procedure, shortened: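 Mouse whole blood run by the same protocol as the human whole blood LTB4 assay (compound 15 min at 37 °C, 100 µM final calcimycin 30 min, HTRF LTB4 read-out). Geometric mean (n ≥ 3) of duplicate 8-point curves.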

[9] = biological target: Cytochrome P450 2D6 (Homo sapiens, UniProt P10635); test: Inhibition of CYP2D6 in human liver microsomes using dextromethorphan as substrate preincubated for 10 mins followed by NADPH addition measured after 6 mins; type: ADME
Procedure, shortened: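 Human liver microsomes (0.05 mg/mL protein) with cocktail substrates: 4 µM diclofenac (2C9), 3 µM dextromethorphan (2D6), 2.5 µM midazolam (3A4). Compound in 0.1 M potassium phosphate pH 7.4 preincubated 10 min at 37 °C; NADPH added, reaction 6 min at 37 °C.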

[10] = biological target: T2, Prostaglandin G/H synthase 2 (Homo sapiens) (UniProt P35354); test: Inhibition of cycloxygenase-2 (unknown origin) at 10 uM relative to control
T2 sequence (whole entry): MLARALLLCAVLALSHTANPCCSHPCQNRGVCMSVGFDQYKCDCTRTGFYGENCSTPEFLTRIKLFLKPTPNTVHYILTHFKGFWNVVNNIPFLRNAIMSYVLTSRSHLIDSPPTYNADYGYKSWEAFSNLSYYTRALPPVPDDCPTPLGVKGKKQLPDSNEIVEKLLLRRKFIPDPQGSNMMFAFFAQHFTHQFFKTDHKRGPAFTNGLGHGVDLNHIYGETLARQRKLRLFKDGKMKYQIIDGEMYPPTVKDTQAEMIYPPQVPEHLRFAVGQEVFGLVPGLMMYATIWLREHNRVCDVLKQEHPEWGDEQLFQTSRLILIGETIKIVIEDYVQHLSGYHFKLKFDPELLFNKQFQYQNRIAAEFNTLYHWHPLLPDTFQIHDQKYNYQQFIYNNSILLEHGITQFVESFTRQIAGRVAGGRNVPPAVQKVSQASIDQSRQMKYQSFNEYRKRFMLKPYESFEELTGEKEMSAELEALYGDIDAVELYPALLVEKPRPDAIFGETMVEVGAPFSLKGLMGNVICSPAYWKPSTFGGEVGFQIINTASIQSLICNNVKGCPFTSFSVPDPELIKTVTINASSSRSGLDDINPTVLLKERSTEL

[11] = Plasma concentration in C57BL/6 mouse at 30 mg/kg, po after 2 hrs; type: ADME, organism-based; set-up: dose 30 mg/kg, route oral
[12] = test system: Mus musculus; test: In vivo inhibition of FLAP in C57BL/6 mouse assessed as LTB4 production in calcimycin-stimulated whole blood at 3 mg/kg, po after 2 hrs by ELISA (reference value: 100 +/- 13.3%); type: functional; set-up: scale not given: the % may be the effect or the level left
[13] = test system: Rattus norvegicus; test: Clearance in rat at 1 mg/kg, iv and 10 mg/kg, po relative to hepatic blood flow; type: ADME, organism-based, Liver; conditions: in vivo; procedure, shortened: as §1
[14] = biological target: T3, Arachidonate 5-lipoxygenase-activating protein (Homo sapiens, UniProt P20292); test: Displacement of [125I]-L-691831 from human FLAP expressed in insect SF9 cell membranes after 2 hrs by Topcount analysis
T3 sequence (P20292 whole entry): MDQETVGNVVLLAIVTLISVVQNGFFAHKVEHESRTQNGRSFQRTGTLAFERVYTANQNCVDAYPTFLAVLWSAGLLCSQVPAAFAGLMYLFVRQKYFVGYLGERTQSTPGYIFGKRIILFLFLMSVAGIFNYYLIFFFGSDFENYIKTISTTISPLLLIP

[15] = test system: Mus musculus; test: In vivo inhibition of FLAP in C57BL/6 mouse assessed as LTB4 production in calcimycin-stimulated whole blood at 10 mg/kg, po after 2 hrs by ELISA (reference value: 100 +/- 13.3%); type: functional; set-up: scale not given: the % may be the effect or the level left
[16] = Plasma concentration in C57BL/6 mouse at 100 mg/kg, po after 2 hrs; type: ADME, organism-based; set-up: dose 100 mg/kg, route oral
[17] = test system: Mus musculus; test: In vivo inhibition of FLAP in C57BL/6 mouse assessed as LTB4 production in calcimycin-stimulated whole blood at 30 mg/kg, po after 2 hrs by ELISA (reference value: 100 +/- 13.3%); type: functional; set-up: scale not given: the % may be the effect or the level left
[18] = Fraction unbound in human plasma by equilibrium dialysis method; type: ADME, cell-free
Procedure, shortened: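 Unbound fraction in human plasma determined by equilibrium dialysis, in duplicate.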

[19] = test system: Cynomolgus monkey; test: Clearance in cynomolgus monkey at 1 mg/kg, iv and 10 mg/kg, po relative to hepatic blood flow; type: ADME, organism-based, Macaca fascicularis, Liver; conditions: in vivo; procedure, shortened: as §1

Chain of Cytochrome P450 2D6 (P10635 whole entry): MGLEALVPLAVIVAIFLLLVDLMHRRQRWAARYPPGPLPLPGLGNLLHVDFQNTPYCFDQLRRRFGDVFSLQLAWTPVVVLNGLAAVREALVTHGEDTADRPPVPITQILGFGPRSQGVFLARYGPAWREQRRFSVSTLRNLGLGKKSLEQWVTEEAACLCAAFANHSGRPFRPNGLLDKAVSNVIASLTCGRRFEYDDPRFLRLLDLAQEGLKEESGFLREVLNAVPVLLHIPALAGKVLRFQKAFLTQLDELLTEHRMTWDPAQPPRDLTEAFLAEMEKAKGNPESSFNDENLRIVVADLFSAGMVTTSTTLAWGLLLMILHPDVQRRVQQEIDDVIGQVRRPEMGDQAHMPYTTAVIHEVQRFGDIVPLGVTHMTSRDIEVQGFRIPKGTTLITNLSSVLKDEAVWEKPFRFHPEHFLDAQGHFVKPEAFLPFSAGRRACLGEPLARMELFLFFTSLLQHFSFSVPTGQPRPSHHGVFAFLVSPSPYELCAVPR

concentration at 2 h [1]: 3.7 µM
MRT [2]: 3.1 h
hepatic extraction ratio at 6 h, 1 µM [3]: 0.41
bioavailability [4]: 58%
hepatic extraction ratio at 1 h, 1 µM [6]: 0.33
solubility thermodynamic at 24 h [7]: 48 µg/mL (≈ 105 µM)
IC50 [8]: 4.8 µM
IC50 [9]: > 30 µM
inhibition [10]: < 50%
concentration at 2 h [11]: 20.7 µM
CL [13]: 7%
IC50 [14]: 0.0017 µM
concentration at 2 h [16]: 152 µM
fraction unbound [18]: 0.047
CL [19]: 3.6%
Structure (SMILES): CN(C)C(=O)Cn1cc(-c2nc([C@@](C)(c3ccc(-c4cnc(N)nc4)cc3)C3CC3)no2)cn1 [BI 665915]
Activity [5]: 110.6%
Activity [12]: 91%
Activity [15]: 35.2%
Activity [17]: 22.2%
